# The list is not random: actives were taken first. Their share in the collection is about 1.3%.
# PP5 primary: inhibitors of human protein phosphatase 5 (PP5). AID 1987. purified PP5c, OMFP substrate fluorescence. P53041. hit rate 0.18% among 320,000. inhibition, % at 6.7 µM;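 active = inhibition above the campaign's mean inhibition across all tested compounds plus 3 SD, cut at about 9.5% in these data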;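 note: 0% = DMSO only and 100% = 100 µM cantharidin control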
# NR2E3 ag-1: activates human photoreceptor nuclear receptor NR2E3; hit rate 0.12% among 320,000; inhibition of corepressor binding, % at 4.78 µM; GST-NR2E3/biotin-RetCOR TR-FRET, 1536-well; AID 2300;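 active = percent inhibition above the cutoff of mean plus 3 SD of all tested compounds, set per screening campaign, cut at about 20% in these data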;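 note: 0% = DMSO wells and 100% = biotin wells as full block of FRET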
#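 System: GST-NR2E3 and biotin-RetCOR proteins; probe or stimulus: 7 nM biotin-RetCOR; doses: compound at 4.8 µM, single dose; schedule: Compound–protein incubation for 5 h at 4 °C; detection: time-resolved FRET; read-out: percent inhibition; controls: biotin wells as high control, 0.6% DMSO wells as low control; format: 1536-well plates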
# NR2E3 ag-2: human photoreceptor-specific nuclear receptor agonism; CHO-S Gal4-NCOR/VP16-NR2E3 two-hybrid, luciferase; inhibition of corepressor binding, % at 3.98 µM; hit rate 0.35% among 360,000;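 active = inhibition above the mean of all tested compounds plus 3 SD, cut at about 70% in these data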;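 note: 0% = DMSO with NR2E3 transfected cells and 100% = cells lacking NR2E3 construct; higher means lower luciferase signal from less NR2E3 corepressor binding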
# PP1 inh: PP1-alpha (human) inhibition in PP5 counter-screen; inhibition, % at 6.7 µM; P62136; hit rate 0.9% among 320,000; purified PP1alpha, OMFP fluorescence;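 active = inhibition above the mean inhibition of all tested compounds plus 3 SD, computed separately for each screening campaign, cut at about 15% in these data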
# Target sequence (P62136 whole entry, looked up): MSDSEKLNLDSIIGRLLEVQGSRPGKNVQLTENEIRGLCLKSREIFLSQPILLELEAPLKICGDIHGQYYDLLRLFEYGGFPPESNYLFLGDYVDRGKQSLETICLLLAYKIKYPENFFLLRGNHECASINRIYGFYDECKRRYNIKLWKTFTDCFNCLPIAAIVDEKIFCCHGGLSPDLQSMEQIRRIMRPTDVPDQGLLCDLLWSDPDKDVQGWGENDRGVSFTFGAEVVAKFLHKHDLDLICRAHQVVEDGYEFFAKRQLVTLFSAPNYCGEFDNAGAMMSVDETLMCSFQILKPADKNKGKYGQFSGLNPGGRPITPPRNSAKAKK
# Numbers without * were called inactive; . = no result shown.
SMILES,PP5 primary,NR2E3 ag-1,NR2E3 ag-2,PP1 inh
Cc1ccc(-n2[nH]c(C)c(/C=N/c3ccccn3)c2=O)cc1,-1,-3,-9,1
COc1ccc(CN(C(=O)Cc2c[nH]c3ccccc23)C(C(=O)NC2CCCCC2)c2ccc(C)o2)cc1 (centres undefined),8,-2,-24,17*
Cc1ccc2c(c1)C1C=CCC1C(C(=O)O)N2 (centres undefined),0,7,.,20*
COc1ccc(C(=O)Nc2ccc3oc(-c4cccc(F)c4)nc3c2)cc1OC,1,2,2,-1
COc1cc(NC(C)CCCN)c2ncccc2c1 (centres undefined),5,0,-8,16*
O=S(=O)(NCc1cn2ccsc2n1)c1cccs1,-1,0,-6,-1
COc1ccc(OC)c(NC(=O)Nc2nnc([C@@H]3O[C@H](CO)[C@@H](O)[C@H]3O)s2)c1,.,.,-27,.
Cc1cc(NCC(C)C)n2ncnc2n1,0,4,-6,-3
CCN1C[C@@H]2[C@@H]3C(=O)N(C)C(=O)[C@@H]3[C@](C)(C1=O)N2C(=O)c1ccc(F)cc1,.,.,15,.
O=C(OCc1ccccc1)N1CCC2CC1c1cc(NCCc3ccccc3)ccc12 (centres undefined),.,.,-12,.
Cc1ccc(-c2cc(C(=O)NC3=NCCS3)c3cc(Br)ccc3n2)o1,4,4,.,19*
COc1ccc(/C=C/C(=O)NC(=S)NNC(=O)c2c(-c3ccccc3)noc2C)cc1,4,1,-48,17*
COC(=O)c1cccc(NC(=S)NCCC2=CCCCC2)c1,4,4,91*,-4
O=C(Nc1nc(-c2ccc(S(=O)(=O)N3CCCC3)cc2)cs1)c1ccco1,5,3,-19,-1
CCCOc1ccccc1-n1sc2c(c1=S)-c1cc(OC)cc3c1N(C(=O)C3=O)C2(C)C,1,-1,16,17*
O=C(Cn1cnc(S(=O)(=O)N2CCCC2)c1)Nc1cccc(F)c1,2,-1,7,-2
O=C(O)CCn1cc(C2CC(c3ccccc3)=NN2c2ccccc2)c(-c2ccccc2)n1 (centres undefined),6,1,-14,15*
Cc1cccc(-n2ncc3c(N(CCO)CCO)ncnc32)c1,2,3,-116,0
COCCN(C(=O)C1CC(=O)N(Cc2ccccc2)C1)c1nc(-c2ccc([N+](=O)[O-])cc2)cs1 (centres undefined),2,2,-4,17*
c1ccc(Oc2nc(-c3ccccn3)nc3ccccc23)cc1,1,-1,-40,16*
O=C(Nc1ccc(Cl)c(Cl)c1)Nc1nccs1,7,6,-82,18*
O=C(OC(c1ccccc1)c1nccc2ccccc12)c1cccc([N+](=O)[O-])c1 (centres undefined),0,0,-43,1
COc1ccc2oc(=N)c(C(=O)Nc3cccc(C)c3C)cc2c1,-2,-1,7,0
Cc1ccc(-c2csc(NC(=O)CSc3nnc4c(n3)[nH]c3ccccc34)n2)cc1,0,-2,-42,17*
COc1ccccc1N(CC(=O)NCC1CCCO1)C(=O)CNS(=O)(=O)c1ccccc1 (centres undefined),-1,-3,5,-2
SMILES,PP5 primary,NR2E3 ag-1,NR2E3 ag-2,PP1 inh
C#CCOCCOCCOCCNc1nc(N2CCOCC2)nc(N2CCN(C(=O)[C@H](Cc3cc4ccccc4[nH]3)n3cc([C@@H](N)CC(C)C)nn3)CC2)n1,0,0,-6,3
CCOC(=O)C1CCN(C(=O)c2cc(S(=O)(=O)N3CCc4ccccc43)ccc2OC)CC1,1,1,-7,-2
O=c1cc(-c2ccccc2Cl)oc2c(NS(=O)(=O)c3cc(Cl)cc(Cl)c3O)ccc(O)c12,1,4,-20,27*
O=C(CSc1ncnc2ccccc12)Nc1cc(S(=O)(=O)N2CCCCC2)ccc1Cl,2,8,8,16*
O=C(NCc1cccnc1)OC1CC2CC1[C@H]1CCCCN1C2=O (some centres undefined),.,.,5,.
CSc1nc(COC(=O)NC(C)C)c(COC(=O)NC(C)C)n1Cc1ccccc1,.,.,-6,.
COc1ccc(Cl)c(Cn2c(NCc3ccco3)nc3c2c(=O)n(C)c(=O)n3C)c1,4,1,72*,6
Cc1ccc(S(=O)(=O)N2CCCCC2CCNC(=O)C(=O)NCC2CCCO2)cc1 (centres undefined),1,-5,-12,17*
CC(=O)N1c2ccc(S(=O)(=O)NCC3CCC(C(=O)Nc4ncccc4C)CC3)cc2CC1C (centres undefined),0,-5,-11,-4
Cc1cc2cc(CNC(=O)c3ccco3)ccc2n1C,2,-4,-18,9
O=C(CCN1C(=O)c2ccccc2C1=O)C1=NN[C@@H]2C(=O)N(c3ccc4c(c3)OCO4)C(=O)[C@H]12,-3,-2,6,-9
Cc1cccc(N2CCN(C(=O)C3CCC(=O)N(Cc4ccccc4F)C3)CC2)c1C (centres undefined),0,5,7,-1
CC(=O)c1ccc(CC2SC(N)=NC2=O)cc1 (centres undefined),-3,4,4,16*
COc1ccccc1OCCCOc1cccc(/C=C2\SC(=O)NC2=O)c1,2,0,10,16*
O=C(O)CN1C(=O)/C(=C\c2cc(Br)ccc2OCc2ccc(F)cc2)SC1=S,4,2,-8,17*
COC(=O)c1ccc(CSc2nnc(NC(=O)C3CC(=O)N(c4ccc5c(c4)OCCO5)C3)s2)cc1 (centres undefined),3,-1,-26,15*
O=C(O)c1cccnc1SC1CC(=O)N(c2ccc(OC(F)F)cc2)C1=O (centres undefined),4,-4,-8,16*
COc1ccc2nc(N3C(=O)C(O)=C(C(=O)c4ccco4)C3c3ccc(OC)c(OC)c3)sc2c1 (centres undefined),.,.,9,.
Clc1nssc1=Nc1ccccc1,.,.,-27,.
CCOc1ccc2[nH]c3c(N4CCN(c5ccccn5)CC4)ncnc3c2c1,3,3,12,-6
CC(C)CC(N)c1csc(NC(=O)Nc2ccccc2Cc2ccccc2)n1 (centres undefined),.,.,6,.
COCCNC(=O)C1CCCN(C(=O)c2sc(-c3ccccc3)nc2C)CC1 (centres undefined),.,.,17,.
COc1ccc(NC(=O)CN2C(=O)COc3ccc(C)cc32)cc1,0,2,22,1
CCCC(=O)N1CCN(c2ccc(NC(=O)c3sc4ccccc4c3Cl)cc2)CC1,1,-4,-34,16*
COc1ccc([N+](=O)[O-])cc1N(CC(O)CN1C(=O)NC(C)(C)C1=O)S(=O)(=O)c1ccccc1 (centres undefined),2,1,-20,-1
Cc1ccc(C)n1-c1cccc(C(=O)O)c1,1,33*,.,14
Cn1c(=O)c(C(=O)COC(=O)c2cc(-c3ccco3)nc3ccccc23)c(N)n(CC2CC2)c1=O,4,3,.,21*

# Screening data (PubChem)
